Data taken from ChEMBL document CHEMBL2203129, “Structure-activity relationship studies of naphthol AS-E and its derivatives as anticancer agents by inhibiting CREB-mediated gene transcription” (Bioorg Med Chem, 2012).
Blank lines part the entries; values can stand above or below the compound they belong to. Calls of active or inactive are those of the source. No cut-off for these calls is given here.

Legend:
[1] = system: MDA-MB-468; assay: Growth inhibition of human MDA-MB-468 cells after 72 hrs by MTT assay; format: functional; settings: MDA-MB-468, 72 h
[2] = system: MDA-MB-231; assay: Growth inhibition of human MDA-MB-231 cells after 72 hrs by MTT assay; format: functional; settings: MDA-MB-231, 72 h
[3] = system: MCF7; assay: Growth inhibition of human MCF7 cells after 72 hrs by MTT assay; format: functional; settings: MCF7, 72 h
[4] = system: A549; assay: Growth inhibition of human A549 cells after 72 hrs by MTT assay; format: functional; settings: A549, 72 h
[5] = Inhibition of CREB-mediated gene transcription in human HEK293T cells by renilla luciferase reporter assay; format: cell-based; settings: HEK-293T
In short: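 HEK 293T cells transfected with pCRE-RLuc, replated after 3 h and attached overnight; compound added, then forskolin (final 10 µM) 30 min later; 5 h at 37 °C.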

[6] = Inhibition of KIX domain of CBP interaction with KID domain of CREB after 20-24 hrs by Renilla luciferase complementation assay
In short: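 RLucC-KIX (20 ng) and KID-RLucN lysate (1.0 µg) per reaction in Renilla lysis buffer with compound, incubated at 4 °C for 20–24 h; residual luminescence read with benzyl-coelenterazine in PBS pH 7.4.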

[7] = system: A549; assay: Inhibition of CREB in human A549 cells assessed as reduction in VEGF level at 2.5 to 10 uM after 24 hrs by ELISA; format: cell-based
In short: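 A549 cells treated in duplicate for 24 h; VEGF in culture medium measured by ELISA and normalized to medium protein concentration; one-way ANOVA.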

[8] = system: A549; assay: Inhibition of CREB in human A549 cells assessed as reduction in Bcl-2 protein expression at 5 to 10 uM after 48 hrs by Western blot analysis; format: cell-based
In short: (§1)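 Exponentially growing A549 cells treated 48 h; washed in cold PBS, lysed in NP-40 buffer (50 mM Tris pH 8.0, 5 mM EDTA, 150 mM NaCl, 1 mM DTT, 0.5% NP-40) with 8 M urea. Equal protein on 10% SDS-PAGE, PVDF transfer, antibody detection; GAPDH loading control.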

[9] = system: HFF; assay: Cytotoxicity against human HFF cells assessed as effect on cell viability at 5 to 10 uM after 48 hrs by trypan blue exclusion assay; format: cell-based
In short: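 HFF cells (maintained in DMEM, 10% FBS, 37 °C, 5% CO2) exposed to increasing compound concentrations in triplicate for 48 h; live cells counted by trypan blue exclusion.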

[10] = system: HMEC; assay: Cytotoxicity against HMEC assessed as effect on cell viability at less than or equal to 10 uM after 48 hrs by trypan blue exclusion assay; format: cell-based; settings: human
In short: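 HMEC grown in MEGM complete medium, switched to DMEM with 10% FBS and penicillin/streptomycin on the day of treatment; compound added at various concentrations, triplicate, 48 h at 37 °C, 5% CO2. Live cells counted by trypan blue exclusion; one-way ANOVA.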

[11] = system: MCF7; assay: Cytotoxicity against human MCF7 cells expressing wild type CREB assessed as reduction in cell proliferation at 0.5 to 10 uM after 48 hrs by MTT assay; format: functional, cell-based
In short: (§2)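 MCF-7 cells stably transfected with Flag-tagged VP16-CREB (G418 2 mg/mL selection; expression checked by anti-FLAG blot) alongside parental MCF-7. Compound at indicated concentrations in triplicate for 48 h; live cells quantified with MTT reagent; Student's t-test.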

[12] = system: MCF7; assay: Cytotoxicity against human MCF7 cells expressing VP16-CREB mutant assessed as effect on cell proliferation at 0.5 to 10 uM after 48 hrs by MTT assay; format: functional, cell-based; in short: as §2
[13] = system: A549; assay: Induction of apoptosis in human A549 cells assessed as necrotic cells at 10 uM after 48 hrs by Annexin V-FITC/PI staining based flow cytometry (reference value: 1.5%); format: functional
[14] = system: A549; assay: Induction of apoptosis in human A549 cells assessed as late apoptotic cells at 10 uM after 48 hrs by Annexin V-FITC/PI staining based flow cytometry (reference value: 2.98%); format: functional
[15] = system: A549; assay: Induction of apoptosis in human A549 cells assessed as early apoptotic cells at 10 uM after 48 hrs by Annexin V-FITC/PI staining based flow cytometry (reference value: […]); format: functional
[16] = system: A549; assay: Induction of apoptosis in human A549 cells assessed as viable cells at 10 uM after 48 hrs by Annexin V-FITC/PI staining based flow cytometry (reference value: 91.6%); format: functional; settings: A549, 48 h, read-out: Activity
[17] = system: A549; assay: Induction of apoptosis in human A549 cells assessed as necrotic cells at 7.5 uM after 48 hrs by Annexin V-FITC/PI staining based flow cytometry (reference value: 1.5%); format: functional
[18] = system: A549; assay: Induction of apoptosis in human A549 cells assessed as late apoptotic cells at 7.5 uM after 48 hrs by Annexin V-FITC/PI staining based flow cytometry (reference value: 2.98%); format: functional
[19] = system: A549; assay: Induction of apoptosis in human A549 cells assessed as early apoptotic cells at 7.5 uM after 48 hrs by Annexin V-FITC/PI staining based flow cytometry (reference value: […]); format: functional
[20] = system: A549; assay: Induction of apoptosis in human A549 cells assessed as viable cells at 7.5 uM after 48 hrs by Annexin V-FITC/PI staining based flow cytometry (reference value: 91.6%); format: functional; settings: A549, 48 h, read-out: Activity
[21] = system: A549; assay: Induction of apoptosis in human A549 cells assessed as necrotic cells at 5 uM after 48 hrs by Annexin V-FITC/PI staining based flow cytometry (reference value: 1.5%); format: functional
[22] = system: A549; assay: Induction of apoptosis in human A549 cells assessed as late apoptotic cells at 5 uM after 48 hrs by Annexin V-FITC/PI staining based flow cytometry (reference value: 2.98%); format: functional
[23] = system: A549; assay: Induction of apoptosis in human A549 cells assessed as early apoptotic cells at 5 uM after 48 hrs by Annexin V-FITC/PI staining based flow cytometry (reference value: […]); format: functional
[24] = system: A549; assay: Induction of apoptosis in human A549 cells assessed as viable cells at 5 uM after 48 hrs by Annexin V-FITC/PI staining based flow cytometry (reference value: 91.6%); format: functional; settings: A549, 48 h, read-out: Activity
[25] = system: A549; assay: Induction of apoptosis in human A549 cells assessed as PARP cleavage at 5 to 10 uM after 48 hrs by Western blot analysis; format: functional, cell-based; in short: as §1
[26] = molecular target: Cellular tumor antigen p53 (Homo sapiens) (UniProt P04637); assay: Inhibition of p53 in human A549 cells assessed as effect on p21 gene expression at 1 to 10 uM after 4 hrs by quantitative RT-PCR analysis; format: cell-based
In short: (§3)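 A549 cells treated in duplicate for 4 h; total RNA DNase-treated (37 °C, 30 min), reverse-transcribed with random hexamers; qPCR with SYBR Green normalized to HPRT; one-way ANOVA.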

[27] = system: A549; assay: Inhibition of CREB in human A549 cells assessed as reduction in VEGF gene expression at 10 uM after 4 hrs by quantitative RT-PCR analysis; format: cell-based
[28] = system: A549; assay: Inhibition of CREB in human A549 cells assessed as reduction in Bcl-2 gene expression at 1 to 10 uM after 4 hrs by quantitative RT-PCR analysis; format: cell-based; in short: as §3
[29] = molecular target: Cellular tumor antigen p53 (Homo sapiens) (UniProt P04637); assay: Inhibition of p53 transfected in HEK293T cells assessed as gene transcription after 5 hrs by Renilla luciferase reporter assay; format: cell-based; settings: HEK-293T
[30] = molecular target: Cellular tumor antigen p53 (Homo sapiens) (UniProt P04637); assay: Inhibition of p53 in human A549 cells assessed as effect on p21 protein expression at 5 to 10 uM after 48 hrs by Western blot analysis; format: cell-based; in short: as §1
[31] = system: MCF7; assay: Cytotoxicity against human MCF7 cells expressing wild type CREB assessed as reduction in cell proliferation at 10 to 50 uM after 48 hrs by MTT assay; format: functional, cell-based; in short: as §2
[32] = system: MCF7; assay: Cytotoxicity against human MCF7 cells expressing VP16-CREB mutant assessed as reduction in cell proliferation at 10 to 50 uM after 48 hrs by MTT assay; format: functional, cell-based; in short: as §2

Chain of Cellular tumor antigen p53 (Homo sapiens) (P04637 whole entry, looked up): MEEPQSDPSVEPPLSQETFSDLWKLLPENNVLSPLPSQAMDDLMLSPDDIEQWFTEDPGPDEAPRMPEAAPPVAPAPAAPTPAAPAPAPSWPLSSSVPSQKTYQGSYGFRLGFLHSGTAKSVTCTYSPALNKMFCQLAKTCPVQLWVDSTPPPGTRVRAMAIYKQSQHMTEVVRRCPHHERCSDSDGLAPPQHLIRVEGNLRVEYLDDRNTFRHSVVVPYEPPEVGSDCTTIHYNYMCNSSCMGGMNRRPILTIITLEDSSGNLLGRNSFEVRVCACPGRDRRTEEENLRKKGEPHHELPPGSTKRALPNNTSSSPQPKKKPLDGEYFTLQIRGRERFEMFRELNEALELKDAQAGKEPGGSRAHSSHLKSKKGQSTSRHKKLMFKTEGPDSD

- GI50 [1]: 1.46 µM
- GI50 [2]: 2.35 µM
- GI50 [3]: 2.81 µM
- GI50 [4]: 2.9 µM
- IC50 [5]: 2.29 µM
- IC50 [6]: 2.9 µM
- inhibition [26]: inactive
- inhibition [29]: inactive
- inhibition [30]: inactive
Compound: O=C(Nc1ccc(Cl)cc1)c1cc2ccccc2cc1O
- inhibition [7]: Active
- inhibition [8]: Active
- Activity [9]: Non-toxic
- Activity [10]: Non-toxic
- Activity [11]: Active
- Activity [12]: inactive
- Activity [13]: 0.58%
- Activity [14]: 4.2%
- Activity [15]: 19.4%
- viability at 10 µM [16]: 75.9%
- Activity [17]: 1.42%
- Activity [18]: 2.9%
- Activity [19]: 10.1%
- viability at 7.5 µM [20]: 85.6%
- Activity [21]: 1.36%
- Activity [22]: 3.06%
- Activity [23]: 6.5%
- viability at 5 µM [24]: 89.1%
- Activity [25]: Active
- inhibition [27]: Active
- inhibition [28]: Active

- GI50 [1]: 63.3 µM
- GI50 [2]: 64.2 µM
- GI50 [3]: 3.62 µM
- GI50 [4]: 4.15 µM
- IC50 [5]: 6.75 µM
- IC50 [6]: > 50 µM
Compound: O=C(Nc1ccc(C(F)(F)F)cc1)c1cc2ccccc2cc1O

- GI50 [1]: 6.61 µM
- GI50 [2]: 9.93 µM
- GI50 [3]: 1.83 µM
- GI50 [4]: 3.98 µM
- IC50 [5]: 3.45 µM
- IC50 [6]: 9.59 µM
Compound: O=C(Nc1ccc(Br)cc1)c1cc2ccccc2cc1O

- GI50 [1]: 63.4 µM
- GI50 [2]: 35.5 µM
- GI50 [3]: 15.8 µM
- GI50 [4]: 25 µM
- IC50 [5]: 20.7 µM
- IC50 [6]: 16.3 µM
Compound: O=C(Nc1ccncc1)c1cc2ccccc2cc1O

- GI50 [1]: 2.78 µM
- GI50 [2]: 11.4 µM
- GI50 [3]: 4.16 µM
- GI50 [4]: 6.78 µM
- IC50 [5]: 4.86 µM
- IC50 [6]: 1.73 µM
Compound: O=C(Nc1ccc(F)cc1)c1cc2ccccc2cc1O

- GI50 [1]: 57.1 µM
- GI50 [2]: > 100 µM
- GI50 [3]: 28 µM
- GI50 [4]: 51.6 µM
- IC50 [5]: > 50 µM
- IC50 [6]: 25.4 µM
Compound: Nc1ccc(NC(=O)c2cc3ccccc3cc2O)cc1

- GI50 [1]: 2.94 µM
- GI50 [2]: 7.87 µM
- GI50 [3]: 9.76 µM
- GI50 [4]: 5.51 µM
- IC50 [5]: 4.98 µM
- IC50 [6]: 34.5 µM
Compound: O=C(Nc1ccc(I)cc1)c1cc2ccccc2cc1O

- GI50 [1]: 65.3 µM
- GI50 [2]: > 100 µM
- GI50 [3]: 9.52 µM
- GI50 [4]: 28.1 µM
- IC50 [5]: 40.5 µM
- IC50 [6]: 28.2 µM
Compound: O=C(Nc1ccc(O)cc1)c1cc2ccccc2cc1O

- GI50 [1]: 79.3 µM
- GI50 [2]: 75.5 µM
- GI50 [3]: 6.55 µM
- GI50 [4]: 85.7 µM
- IC50 [5]: > 50 µM
- IC50 [6]: > 50 µM
Compound: COc1ccc(NC(=O)c2cc3ccccc3cc2O)cc1

The next lines start with the compound.

Compound: O=C(Nc1ccccc1Cl)c1cc2ccccc2cc1O
- GI50 [1]: 6.65 µM
- GI50 [2]: 17.2 µM
- GI50 [3]: 2.27 µM
- GI50 [4]: 4.83 µM
- IC50 [5]: 5.72 µM
- IC50 [6]: 5.43 µM

Compound: O=C(Nc1cccc(Cl)c1)c1cc2ccccc2cc1O
- GI50 [1]: 2.58 µM
- GI50 [2]: 4.91 µM
- GI50 [3]: 2.43 µM
- GI50 [4]: 3.68 µM
- IC50 [5]: 2.7 µM
- IC50 [6]: > 50 µM

Compound: O=C(Nc1ccc(F)c(F)c1)c1cc2ccccc2cc1O
- GI50 [1]: 4.19 µM
- GI50 [2]: 11.6 µM
- GI50 [3]: 2.09 µM
- GI50 [4]: 3.57 µM
- IC50 [5]: 3.73 µM
- IC50 [6]: 2.39 µM

Compound: O=C(Nc1cnccn1)c1cc2ccccc2cc1O
- GI50 [1]: 37.6 µM
- GI50 [2]: > 100 µM
- GI50 [3]: 17.9 µM
- GI50 [4]: 33.2 µM
- IC50 [5]: > 50 µM
- IC50 [6]: 20.3 µM

Compound: O=C(Nc1ccccn1)c1cc2ccccc2cc1O
- GI50 [1]: 5.69 µM
- GI50 [2]: 44.2 µM
- GI50 [3]: 6.25 µM
- GI50 [4]: 75.8 µM
- IC50 [5]: > 50 µM
- IC50 [6]: 1.69 µM

Compound: O=C(Nc1ccc(F)c(Cl)c1)c1cc2ccccc2cc1O
- GI50 [1]: 0.85 µM
- GI50 [2]: 2.2 µM
- GI50 [3]: 6.86 µM
- GI50 [4]: 3.65 µM
- IC50 [5]: 2.29 µM
- IC50 [6]: 5.13 µM

Compound: CN(C(=O)c1cc2ccccc2cc1O)c1ccc(Cl)cc1
- Activity [31]: Active
- Activity [32]: Active
